High-throughput results: PubChem BioAssay, several laboratories
ABCG2 inh: human ABCG2 inhibition, ABCB1 as counter-screen. Q9UNQ0. IgMXP3 cells, JC-1 efflux, flow cytometry. inhibition, % at 6.6 µM. hit rate 0.1% among 190,000. AID 1325;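 active means inhibition above 80%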;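 further: 0% = DMSO and 100% = nicardipine control wells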
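Assay system – ABCG2 IgMXP3 and barcoded ABCB1 CCRF-Adr cell mix · Input – 3 million cells/mL in well · Reagent – JC-1 fluorescent substrate · Compound – single test compound dose, 6.6 µM final · Timing – 10 min exposure at 25 °C with rotation, no wash · Detection – flow cytometry of retained JC-1 fluorescence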
WT yeast gro inh: growth inhibition of WT yeast, mitochondrial fusion screen; mitochondrial fusion phenotypic screen, WT strain; inhibition, % at 10 µM; hit rate 2.1% among 190,000; AID 1362; in the data active means inhibition above about 58%; tested in S. cerevisiae
ABCB1 inh: human ABCB1 inhibition, ABCG2 as counter-screen. P08183. CCRF-Adr cells, JC-1 efflux, flow cytometry. inhibition, % at 6.6 µM. hit rate 0.067% among 190,000; in the data active means inhibition above about 40%;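 further: 0% = vehicle and 100% = reference inhibitor; higher value means more JC-1 retained so stronger ABCB1 efflux block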
MEKK2 mut-MEK5: signal of MEK5 binding to mutant human MEKK2 PB1 domain. bead flow cytometry, Alexa488-MEK5 binding to MEKK2 mutant. percent response, % at 10 µM. hit rate 0.35% among 290,000; in the data active means percent response above about 24%, passing the limit was not always enough
MEKK2wt PB1 HTS: raises or lowers MEK5 binding to wildtype human MEKK2 PB1 domain; binding response (% of control), % at 10 µM; bead flow cytometry, Alexa488-MEK5 binding to MEKK2 WT; actives lie on both sides; AID 1531; hit rate 1.1% among 290,000; Q9Y2U5; in the data active means binding response below about 67% or above about 130%
MEKK3 PB1 HTS: raises or lowers MEK5 binding to the human MEKK3 PB1 domain. Q99759. bead-based flow cytometry, Alexa488-MEK5 binding to MEKK3; actives lie on both sides; 0 = blocked by unlabeled MEK5, 100 = vehicle. binding response (% of control), % at 10 µM. hit rate 1.4% among 290,000. AID 1529;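 active means binding response more than 3 SD above or below the average of its plate-row segment, actives on both sides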;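 further: Alexa488 bead fluorescence after subtracting the streptavidin-only scavenger bead signal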
Target sequence (Q99759 whole entry, looked up, the tested form may be a part): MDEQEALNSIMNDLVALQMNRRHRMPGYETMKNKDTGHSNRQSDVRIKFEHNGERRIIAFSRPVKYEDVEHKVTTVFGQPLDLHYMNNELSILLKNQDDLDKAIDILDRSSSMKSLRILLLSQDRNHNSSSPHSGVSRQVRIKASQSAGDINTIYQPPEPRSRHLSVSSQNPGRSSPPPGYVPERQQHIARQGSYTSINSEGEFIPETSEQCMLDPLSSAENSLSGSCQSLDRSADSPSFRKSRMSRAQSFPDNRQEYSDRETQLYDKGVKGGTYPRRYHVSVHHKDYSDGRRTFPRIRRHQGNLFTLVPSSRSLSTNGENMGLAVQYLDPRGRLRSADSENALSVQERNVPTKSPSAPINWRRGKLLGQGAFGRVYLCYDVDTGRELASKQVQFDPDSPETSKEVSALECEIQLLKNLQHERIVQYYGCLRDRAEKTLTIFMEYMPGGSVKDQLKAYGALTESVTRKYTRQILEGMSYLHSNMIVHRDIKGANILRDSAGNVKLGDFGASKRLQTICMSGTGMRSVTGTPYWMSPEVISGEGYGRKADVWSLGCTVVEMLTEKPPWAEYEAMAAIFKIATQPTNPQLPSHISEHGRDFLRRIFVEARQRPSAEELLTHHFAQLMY
MEKK2wt confirm: raises or lowers MEK5 binding to wildtype human MEKK2, retest | shares compounds with MEKK3 PB1 HTS | bead flow cytometry, Alexa488-MEK5 binding to MEKK2 WT; actives lie on both sides | binding response (% of control), % at 10 µM | hit rate 2.4% among 5,900 | AID 1892; in the data active means binding response below about 16% or above about 210%; inactive means in between
MEKK2mut-MEK5: signal of MEK5 binding to mutant human MEKK2, retest; bead flow cytometry, Alexa488-MEK5 binding to MEKK2 mutant; AID 1893; percent response, % at 10 µM; shares compounds with MEKK3 PB1 HTS; hit rate 2% among 5,900; in the data active means percent response mostly above about 71%, no sharp cut-off; inactive means mostly below about 38%;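 further: higher means compound restores mutant binding toward wildtype level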
MEKK3-MEK5 inh: confirmation of inhibitors of MEK5 binding to human MEKK3 | shares compounds with MEKK3 PB1 HTS | binding response (% of control), % at 10 µM | hit rate 1.8% among 5,900 | bead flow cytometry, Alexa488-MEK5 binding to MEKK3; stronger effect = lower value;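 active means binding response below 72% of control, or above a set upper limit, though filed actives all read lower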;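 further: 100% = DMSO only wells and 0% = binding blocked by excess unlabeled MEK5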
* = called active by the depositor; [ ] = dose if it differs, or a comment. In the library only some 3.5% were active in any assay of this set; here they are far more common.

How did COc1cc(/C=N/NC(=O)CN(Cc2ccccc2)S(=O)(=O)c2ccc3c(c2)OCCO3)ccc1O do in these assays?
ABCG2 inh: 3; WT yeast gro inh: 7; ABCB1 inh: 0; MEKK2 mut-MEK5: 0; MEKK2wt PB1 HTS: 107; MEKK3 PB1 HTS: 136*; MEKK2wt confirm: 101; MEKK2mut-MEK5: 0; MEKK3-MEK5 inh: 102

Results for CCOc1ccc(/C=c2\sc3nc(-c4ccco4)nn3c2=O)cc1OCC ?
ABCG2 inh: 1; WT yeast gro inh: -5; ABCB1 inh: 0; MEKK2 mut-MEK5: 13; MEKK2wt PB1 HTS: 105; MEKK3 PB1 HTS: 105

How did CC(C)(C)NC(=O)c1ccc2c(c1)C1C3CCC(C3)C1C(c1ccccc1)N2 (stereo not drawn) do in these assays?
ABCG2 inh: 13; WT yeast gro inh: 47; ABCB1 inh: 2; MEKK2 mut-MEK5: 1; MEKK2wt PB1 HTS: 109; MEKK3 PB1 HTS: 198*; MEKK2wt confirm: 119; MEKK2mut-MEK5: 12; MEKK3-MEK5 inh: 105

What do the screens show for `Cc1onc(-c2ccccc2Cl)c1C(=O)NCCn1c(C)cc2ccccc21`?
WT yeast gro inh: 18; MEKK2 mut-MEK5: -31; MEKK3 PB1 HTS: 71*[inhibitor]; MEKK2wt confirm: 98; MEKK2mut-MEK5: -7; MEKK3-MEK5 inh: 98

Results for CC1CCCN(C(=O)CN2C(=O)c3ccccc3C2=O)C1 (stereo not drawn) ?
ABCG2 inh: 5; WT yeast gro inh: 3; ABCB1 inh: -1; MEKK2 mut-MEK5: -35; MEKK2wt PB1 HTS: 13*[inhibitor]; MEKK3 PB1 HTS: 29*[inhibitor]; MEKK2wt confirm: 95; MEKK2mut-MEK5: 10; MEKK3-MEK5 inh: 103

What do the screens show for `COc1ccc(CCNC(=O)/C(=C/c2cccnc2)NC(=O)c2ccccc2)cc1`?
ABCG2 inh: 6; WT yeast gro inh: 1; ABCB1 inh: 1; MEKK2 mut-MEK5: -1; MEKK2wt PB1 HTS: 101; MEKK3 PB1 HTS: 128*; MEKK2wt confirm: 96; MEKK2mut-MEK5: -11; MEKK3-MEK5 inh: 101

Results for Cc1cc(C)c2nc(C)cc(N/N=C/c3ccc(O)cc3)c2c1 ?
MEKK2 mut-MEK5: 119*; MEKK2wt PB1 HTS: 237*; MEKK3 PB1 HTS: 115; MEKK2wt confirm: 244*; MEKK2mut-MEK5: 102*; MEKK3-MEK5 inh: 111

Results for O=C(CCCOc1ccc(Cl)cc1Cl)N/N=C/c1ccccc1 ?
ABCG2 inh: 0; WT yeast gro inh: 21; ABCB1 inh: 0; MEKK2 mut-MEK5: -1; MEKK2wt PB1 HTS: 105; MEKK3 PB1 HTS: 125

How did COc1cc(/C=C(\C#N)C(=O)NCCc2ccccc2)cc(OC)c1O do in these assays?
ABCG2 inh: 32; WT yeast gro inh: -10; ABCB1 inh: 1; MEKK2 mut-MEK5: 2; MEKK2wt PB1 HTS: 105; MEKK3 PB1 HTS: 101

What do the screens show for `O=C(N/N=C/c1cn(Cc2cccc(F)c2)c2ccccc12)c1cc(O)cc(O)c1`?
MEKK2 mut-MEK5: -17; MEKK2wt PB1 HTS: 65*[inhibitor]; MEKK3 PB1 HTS: 79*[inhibitor]; MEKK2wt confirm: 74; MEKK2mut-MEK5: -13; MEKK3-MEK5 inh: 81

What do the screens show for `O=C(NCCC1=CCCCC1)C1CC(=O)N(Cc2ccccc2)C1` (stereo not drawn)?
MEKK2 mut-MEK5: 4; MEKK2wt PB1 HTS: 102; MEKK3 PB1 HTS: 99

How did CN(Cc1ccccn1)Cc1cn(Cc2ccccc2)nc1-c1ccc2c(c1)OCO2 do in these assays?
ABCG2 inh: -2; WT yeast gro inh: -5; ABCB1 inh: -1; MEKK2 mut-MEK5: 42; MEKK2wt PB1 HTS: 196*; MEKK3 PB1 HTS: 107; MEKK2wt confirm: 106; MEKK2mut-MEK5: 4; MEKK3-MEK5 inh: 101

What do the screens show for `CCCCOC(=O)Nc1ccc(C(=O)OC)cc1`?
ABCG2 inh: 6; WT yeast gro inh: -2; ABCB1 inh: 1; MEKK2 mut-MEK5: 0; MEKK2wt PB1 HTS: 99; MEKK3 PB1 HTS: 103

What do the screens show for `CCOC(=O)CC1C(=O)NCCN1c1nc2ccc(C)cn2c(=O)c1/C=C1\SC(=S)N(CC(C)C)C1=O` (stereo not drawn)?
MEKK2 mut-MEK5: -7; MEKK2wt PB1 HTS: 55*[inhibitor]; MEKK3 PB1 HTS: 94; MEKK2wt confirm: 93; MEKK2mut-MEK5: -11; MEKK3-MEK5 inh: 101

How did O=C(N/C(=C\c1ccccc1)C(=O)N1CCCCC1)c1ccco1 do in these assays?
MEKK2 mut-MEK5: -3; MEKK2wt PB1 HTS: 96; MEKK3 PB1 HTS: 100

How did O=C(c1ccc(COc2ccc3c(c2)CCC3)o1)N1CCN(c2ccccc2)CC1 do in these assays?
MEKK2 mut-MEK5: 2; MEKK2wt PB1 HTS: 103; MEKK3 PB1 HTS: 103

What do the screens show for `Cc1c(C(=O)NC2CCC(C)CC2)oc2ccccc12` (stereo not drawn)?
MEKK2 mut-MEK5: 4; MEKK2wt PB1 HTS: 101; MEKK3 PB1 HTS: 101

Results for C/C=C/c1ccc(OCCOc2cc(C=O)ccc2OC)c(OC)c1 ?
ABCG2 inh: 8; WT yeast gro inh: 5; ABCB1 inh: 1; MEKK2 mut-MEK5: 13; MEKK2wt PB1 HTS: 107; MEKK3 PB1 HTS: 104

How did COC(=O)c1ccc(N2CCN(S(=O)(=O)c3ccc(Br)cc3)CC2)c([N+](=O)[O-])c1 do in these assays?
ABCG2 inh: 2; WT yeast gro inh: -10; ABCB1 inh: 1; MEKK2 mut-MEK5: 8; MEKK2wt PB1 HTS: 124; MEKK3 PB1 HTS: 129*; MEKK2wt confirm: 97; MEKK2mut-MEK5: -5; MEKK3-MEK5 inh: 94

What do the screens show for `CN(CC(=O)NCc1cccs1)S(=O)(=O)c1cccc2nsnc12`?
ABCG2 inh: 1; WT yeast gro inh: 0; ABCB1 inh: 0; MEKK2 mut-MEK5: -21; MEKK2wt PB1 HTS: 3.0*[inhibitor]; MEKK3 PB1 HTS: 2.0*[inhibitor]; MEKK2wt confirm: 107; MEKK2mut-MEK5: 7; MEKK3-MEK5 inh: 103

How did O=S1(=O)CC(O)C(Nc2ccccc2)C1 (stereo not drawn) do in these assays?
ABCG2 inh: 6; WT yeast gro inh: -10; ABCB1 inh: 1; MEKK2 mut-MEK5: 1; MEKK2wt PB1 HTS: 102; MEKK3 PB1 HTS: 99

Results for Cc1cc(C)c(C#N)c(Cl)n1 ?
ABCG2 inh: 17; WT yeast gro inh: 13; ABCB1 inh: 1; MEKK2 mut-MEK5: 0; MEKK2wt PB1 HTS: 107; MEKK3 PB1 HTS: 149*; MEKK2wt confirm: 105; MEKK2mut-MEK5: 1; MEKK3-MEK5 inh: 103
